OPRM1-OPRD1 ag: agonists of human mu-delta opioid receptor heterodimerization | cells, OPRM1-OPRD1 heterodimerization, luminescence | activation, % at 9.3 µM | 0.3% of 340,000 active | AID 504326; in the data active = activation above about 18%
Target sequence (P35372 whole entry, looked up): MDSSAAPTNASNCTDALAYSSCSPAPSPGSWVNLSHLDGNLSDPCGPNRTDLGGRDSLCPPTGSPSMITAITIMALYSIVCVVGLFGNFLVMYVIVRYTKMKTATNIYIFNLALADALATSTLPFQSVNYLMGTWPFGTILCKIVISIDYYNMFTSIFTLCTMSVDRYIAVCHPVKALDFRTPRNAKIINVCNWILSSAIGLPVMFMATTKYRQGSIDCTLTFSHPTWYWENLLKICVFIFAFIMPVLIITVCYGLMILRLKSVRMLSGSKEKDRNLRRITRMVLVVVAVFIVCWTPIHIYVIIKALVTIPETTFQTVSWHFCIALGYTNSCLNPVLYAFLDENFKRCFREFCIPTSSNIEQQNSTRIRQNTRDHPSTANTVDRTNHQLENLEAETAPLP
Target sequence (P41143 whole entry, looked up): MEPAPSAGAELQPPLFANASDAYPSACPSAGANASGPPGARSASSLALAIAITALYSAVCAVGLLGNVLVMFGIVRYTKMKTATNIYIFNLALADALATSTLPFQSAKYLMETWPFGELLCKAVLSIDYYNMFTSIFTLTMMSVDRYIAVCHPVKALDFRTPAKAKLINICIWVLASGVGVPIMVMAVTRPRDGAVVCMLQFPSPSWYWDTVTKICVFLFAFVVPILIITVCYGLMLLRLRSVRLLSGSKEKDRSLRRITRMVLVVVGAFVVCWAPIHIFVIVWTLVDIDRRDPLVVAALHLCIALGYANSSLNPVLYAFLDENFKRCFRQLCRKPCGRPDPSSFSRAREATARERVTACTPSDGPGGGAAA
HTR5A inv ctr: HTR5A inverse agonism, opioid heterodimer counter-screen; HTR5A cell line, luminescence; 0.083% of 340,000 active; P47898; inhibition, % at 9.3 µM; in the data active = inhibition mostly above about 23%, no sharp cut-off; inactive = mostly below about 18%
Lipid droplet: hepatic lipid droplet formation modulation | AML12 mouse hepatocytes, oleate lipid droplets, BODIPY imaging | AID 1656 | inhibition, % at 6.5 µM | 0.4% of 240,000 active;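 active = lipid droplet intensity inhibited by at least 50%, with more than 500 cells counted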
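Material: mouse AML12 hepatocyte cell line, fixed after treatment; Timing: compound with oleate, overnight; Technique: high-content imaging of BODIPY-stained droplets and DAPI nuclei; Probe or stimulus: oleate, 100 µM final; Dosing: compound at 6.5 µM only.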
HTR5A ag: HTR5A agonism, opioid heterodimer counter-screen; P47898; HTR5A agonist assay, luminescence, cell-based; activation, % at 9.3 µM; 0.61% of 340,000 active; in the data active = activation mostly above about 9.5%, no sharp cut-off; inactive = mostly below about 7.6%
MOR-DOR inv ag: inverse agonists of human mu-delta opioid receptor heterodimerization | P35372+P41143 | cell-based MOR-DOR heterodimer luminescence, inverse agonism | inhibition, % at 9.3 µM | 0.21% of 340,000 active | AID 504357; in the data active = inhibition above about 22%, passing the limit was not always enough
Large screens that a line does not name were inactive. This is a sample that favours compounds with a hit; in the whole collection about 1.4% have one here.

O=c1c2c(-c3ccc([N+](=O)[O-])cc3)ccnc2[nH]n1-c1ccccc1	none
COc1cc(NC(=O)c2cccc3c2C(=O)N(C2CCCCC2)C3)cc(OC)c1OC	HTR5A ag 11
CN(/N=C/c1cccc(Br)c1)C1=NS(=O)(=O)c2ccccc21	none
CC(Oc1cccc(Br)c1)C(=O)NNC(=O)CCNC(=O)c1ccccc1Cl (stereo not given)	none (no result: Lipid droplet)
Cc1ccc(C(=O)N/C(=C/c2cccs2)C(=O)NCCc2c[nH]c3ccccc23)cc1	HTR5A ag 14
COc1cc(NC(=O)Cn2nc(C(F)(F)F)c(Br)c2C)cc([N+](=O)[O-])c1	HTR5A ag 12
O=C(COC(=O)Cc1ccccc1F)NC(=O)NC1CCCC1	HTR5A ag 12 (no result: Lipid droplet)
COc1ccc(Cl)cc1NC(=S)NCc1ccccn1	none
Nc1nonc1C(=O)N/N=C/c1ccncc1	HTR5A ag 11
COc1cc2cc(C(=O)N3CCOCC3)cc(-c3ccc(C)cc3)c2cc1OC	none
Cc1ccc2oc(C(=O)Nc3nnc(C)s3)c(C)c2c1	none
COc1ccc(Br)cc1CN(C)C(=O)c1ccccc1SCC(=O)N1CCCC1	none (no result: Lipid droplet)
Nc1nc(Br)c2c(F)cccc2c1-c1ccc(Cl)cc1	HTR5A ag 11 (no result: Lipid droplet)
N#CC1(NC(=O)COC(=O)C23CC4CC(CC(O)(C4)C2)C3)CCCCC1	none
COc1ccc(NC(=O)CSc2nnc3c4c(nc(-c5ccccc5)n23)CC(C)(C)OC4)cc1	none
COc1cc(NC(C(=O)Nc2cccc(C(C)=O)c2)c2ccccc2)cc(OC)c1OC (stereo not given)	HTR5A ag 13
O=C1C=C(O)c2cccc3cccc1c23	none
CCOc1cc(N2CCOCC2)c(OCC)cc1NC(=O)CN1CCC(Cc2ccccc2)CC1	HTR5A ag 12
CC1(C)CC(N=c2cc(-c3ccccc3)oc3ccc(Cl)cc23)CC(C)(C)N1	HTR5A ag 14
COc1ccc(C(=O)Cc2cc3cccc(OC)c3oc2=O)cc1	none
CCn1c(SCC(=O)Nc2ccc3c(c2)oc2ccccc23)nnc1-c1ccc(N)cc1	HTR5A ag 11
O=C1Nc2ccccc2C1=Nc1ccc(Br)cc1	MOR-DOR inv ag 55
O=C(O)C1CC=CCC1C(=O)NCCc1cccc(Cl)c1 (stereo not given)	HTR5A ag 13
COc1ccc(C(=O)CC2OC(=O)c3c2ccc(OC)c3OC)cc1 (stereo not given)	HTR5A ag 13
O=C(NCCCNC(=O)c1ccccn1)c1ccc(Br)cc1	none
CN(C(=O)c1cccc(NC(=O)c2cccs2)c1)c1ccccc1	HTR5A ag 11
Cc1cccn2c(=O)c3cc(S(=O)(=O)c4ccccc4)c(=N)n(Cc4ccco4)c3nc12	HTR5A ag 12
Cc1ccc(-n2c(N)c(C(=O)Nc3c(C)n(C)n(-c4ccccc4)c3=O)c3nc4ccccc4nc32)cc1C	Lipid droplet 70 (no result: OPRM1-OPRD1 ag, HTR5A inv ctr, HTR5A ag, MOR-DOR inv ag)
COc1ccc(CCNC(=O)CCn2c(SCC(=O)N3CCCC3)nc3ccccc3c2=O)cc1OC	none
N/C(=N\OC(=O)CCCc1ccccc1)c1cccc([N+](=O)[O-])c1	none
Cc1ccc(S(=O)(=O)Nc2cccc(C(=O)N3CCN(c4ccccc4O)CC3)c2)cc1F	none (no result: Lipid droplet)
CC(=O)NC(c1ccc(C)cc1)c1cc(Cl)c2cccnc2c1O (stereo not given)	none
COc1cc(/C=N/NC(=O)c2cc3c(ccc4ccccc43)o2)cc(OC)c1O	HTR5A ag 11
COc1ccccc1C1CCN(C(=O)c2cnn(-c3ccccc3)c2C)CC1	HTR5A ag 12
COc1ccc2c3c(ccc2c1)C(=O)/C(=C/O)CC3	OPRM1-OPRD1 ag 25, HTR5A ag 22 (no result: Lipid droplet)
COc1ccc(-c2cc(-c3c(O)c(OC)c4occc4c3OC)[nH]n2)cc1OC	none (no result: Lipid droplet)
O=C(NC1CCCCC1)C(c1cccnc1)N(C(=O)CCl)c1cccc(Cl)c1 (stereo not given)	OPRM1-OPRD1 ag 35, HTR5A ag 36
CCCNC(=O)c1onc(CS(=O)(=O)c2cc(C)cc(C)c2)c1C(=O)NCCC	none (no result: Lipid droplet)
O=C1c2ccccc2C(=O)N1Nc1ccc([N+](=O)[O-])cc1[N+](=O)[O-]	HTR5A inv ctr 35
CC(C)(C)c1ccc(S(=O)(=O)NNC(=O)c2cc3ccccc3[nH]2)cc1	HTR5A ag 13
COc1ccccc1NCC(=O)N/N=C(\C)c1cccs1	HTR5A ag 14
Cc1cc(S(=O)(=O)Nc2ccc(C(=O)N3CCN(c4ccccc4O)CC3)cc2)ccc1F	HTR5A ag 14
COc1ccc2[nH]c3c(=O)n(CCCCCC(=O)NCCC(C)C)c(=S)[nH]c3c2c1	none
O=C(N/N=C/c1ccccc1F)c1ccc(COc2ccccc2Cl)o1	none
C/C(=N/NS(=O)(=O)c1ccccc1)c1c[nH]c2ccccc12	HTR5A ag 12
CN1CCN(c2ccc(S(=O)(=O)N3CCOCC3)cc2NC(=O)Cc2ccccc2F)CC1	none (no result: Lipid droplet)
O=C(Nc1ccc(NC(=O)c2ccc(Cl)c(S(=O)(=O)N3CCOCC3)c2)cc1)c1ccccc1	none
CCn1c(=O)c(C(=O)NCc2ccccc2)c(O)c2ccccc21	none
COc1ccc(/C=C/C(=O)OCC(=O)NCCNC(=O)COC(=O)/C=C/c2ccc(OC)cc2)cc1	HTR5A ag 12
COc1cc2c(cc1OC)C(c1ccc(-c3ccc(Cl)c(Cl)c3)o1)=NCC2	HTR5A ag 11
O=C(NCCc1c[nH]c2ccccc12)/C(=C\c1cccnc1)NC(=O)c1ccco1	none
O=C1C2C3C=CC(C3)C2C(=O)N1Nc1ccc([N+](=O)[O-])cc1[N+](=O)[O-] (stereo not given)	none
Cc1nnc(NC(=O)CSc2nc3ccccc3o2)s1	none
Cc1ccccc1OCC(=O)N1CCN(C(=O)COc2ccccc2C)CC1	none
Cc1cccc(-n2nc3c(c2NC(=O)c2ccc4c(c2)OCO4)CS(=O)(=O)C3)c1C	none
CN(C)C(=O)CSc1nc2ccccc2n1Cc1ccccc1	none
CN(Cc1ccno1)C(=O)CC1C(=O)NCCN1CC(c1ccccc1)c1ccccc1 (stereo not given)	none
CCOc1ccc2oc(C(=O)Nc3ccc(N4CCOCC4)cc3)c(C)c2c1	HTR5A ag 14
CCOC(=O)CNC(=O)CSc1nc(N(C)C)nc(N2CCOCC2)n1	HTR5A ag 11
CCC(NC(=O)Nc1nnc(C(F)(F)F)s1)(C(F)(F)F)C(F)(F)F	HTR5A ag 12 (no result: Lipid droplet)
O=C(NNc1ncc(C(F)(F)F)cc1Cl)c1c(Cl)cccc1Cl	none (no result: Lipid droplet)
O=C(NCc1ccco1)c1ccc(C(=O)NCc2ccco2)s1	HTR5A ag 10
COc1cccc(-c2nc(NCc3cccnc3)c3ccccc3n2)c1O	HTR5A ag 11
CC1Nc2ncnc(N3CCN(c4ccccn4)CC3)c2N(Cc2ccccc2)C1=O (stereo not given)	HTR5A inv ctr 43, MOR-DOR inv ag 45 (no result: Lipid droplet)
CC(=O)c1cc(-c2ccc(F)cc2)n(CCC(=O)Nc2cccnc2)c1C	none

Compound activity as filed in PubChem BioAssay.
